Columns and labels:
Format in all cases: functional
Staphylococcus aureus [1] = assay: Antimicrobial activity against Staphylococcus aureus ATCC […] after 18-24 hrs by two-fold serial dilution method
Summary of the method: (§1)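 Agar-medium twofold serial dilution against Gram-positive and Gram-negative strains; MIC taken as the lowest compound concentration giving complete inhibition of bacterial growth after incubation at 35 °C for 18-24 h.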

Staphylococcus aureus [2] = assay: Antimicrobial activity against extended spectrum beta-lactamases-producing methicillin-resistant Staphylococcus aureus 10-11 after 18-24 hrs by two-fold serial dilution method
Summary of the method: (§2)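 Agar twofold serial dilution MIC against clinical isolates. MIC was taken as the lowest concentration giving complete inhibition of bacterial growth after incubation at 35 °C for 18-24 h.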

Staphylococcus aureus [3] = assay: Antimicrobial activity against extended spectrum beta-lactamases-producing methicillin-resistant Staphylococcus aureus 10-15 after 18-24 hrs by two-fold serial dilution method; summary of the method: as §2
Staphylococcus aureus [4] = assay: Antimicrobial activity against extended spectrum beta-lactamases-producing methicillin-sensitive Staphylococcus aureus 10-13 after 18-24 hrs by two-fold serial dilution method; summary of the method: as §1
Staphylococcus aureus [5] = assay: Antimicrobial activity against extended spectrum beta-lactamases-producing methicillin-sensitive Staphylococcus aureus 10-14 after 18-24 hrs by two-fold serial dilution method; summary of the method: as §1
[6] = test system: Staphylococcus epidermidis; assay: Antimicrobial activity against extended spectrum beta-lactamases-producing methicillin-resistant Staphylococcus epidermidis 10-10 after 18-24 hrs by two-fold serial dilution method; summary of the method: as §2
[7] = test system: Staphylococcus epidermidis; assay: Antimicrobial activity against extended spectrum beta-lactamases-producing methicillin-resistant Staphylococcus epidermidis 10-13 after 18-24 hrs by two-fold serial dilution method; summary of the method: as §2
[8] = test system: Staphylococcus epidermidis; assay: Antimicrobial activity against extended spectrum beta-lactamases-producing methicillin-sensitive Staphylococcus epidermidis 10-11 after 18-24 hrs by two-fold serial dilution method; summary of the method: as §1
[9] = test system: Staphylococcus epidermidis; assay: Antimicrobial activity against extended spectrum beta-lactamases-producing methicillin-sensitive Staphylococcus epidermidis 10-13 after 18-24 hrs by two-fold serial dilution method; summary of the method: as §1
[10] = test system: Staphylococcus epidermidis; assay: Antimicrobial activity against extended spectrum beta-lactamases-producing methicillin-sensitive Staphylococcus epidermidis 10-15 after 18-24 hrs by two-fold serial dilution method; summary of the method: as §1
Enterococcus faecalis [11] = assay: Antimicrobial activity against Enterococcus faecalis 10-5 after 18-24 hrs by two-fold serial dilution method; summary of the method: as §1
Enterococcus faecalis [12] = assay: Antimicrobial activity against Enterococcus faecalis 10-6 after 18-24 hrs by two-fold serial dilution method; summary of the method: as §1
Enterococcus faecalis [13] = assay: Antimicrobial activity against Enterococcus faecalis 10-7 after 18-24 hrs by two-fold serial dilution method; summary of the method: as §1
Enterococcus faecium [14] = assay: Antimicrobial activity against Enterococcus faecium 10-5 after 18-24 hrs by two-fold serial dilution method; summary of the method: as §1
Enterococcus faecium [15] = assay: Antimicrobial activity against Enterococcus faecium 10-9 after 18-24 hrs by two-fold serial dilution method; summary of the method: as §1
Streptococcus pneumoniae [16] = assay: Antimicrobial activity against extended spectrum beta-lactamases-producing Streptococcus pneumoniae 10-1 after 18-24 hrs by two-fold serial dilution method; summary of the method: as §1
Streptococcus pneumoniae [17] = assay: Antimicrobial activity against extended spectrum beta-lactamases-producing Streptococcus pneumoniae 10-4 after 18-24 hrs by two-fold serial dilution method; summary of the method: as §1
Escherichia coli [18] = assay: Antimicrobial activity against Escherichia coli ATCC 25922 after 18-24 hrs by two-fold serial dilution method; summary of the method: as §1
Escherichia coli [19] = assay: Antimicrobial activity against Escherichia coli 10-1 after 18-24 hrs by two-fold serial dilution method; summary of the method: as §1
Escherichia coli [20] = assay: Antimicrobial activity against Escherichia coli 10-2 after 18-24 hrs by two-fold serial dilution method; summary of the method: as §1
Escherichia coli [21] = assay: Antimicrobial activity against extended spectrum beta-lactamases-producing Escherichia coli 10-2 after 18-24 hrs by two-fold serial dilution method; summary of the method: as §1
Escherichia coli [22] = assay: Antimicrobial activity against Escherichia coli 10-3 after 18-24 hrs by two-fold serial dilution method; summary of the method: as §1
Escherichia coli [23] = assay: Antimicrobial activity against extended spectrum beta-lactamases-producing Escherichia coli 10-3 after 18-24 hrs by two-fold serial dilution method; summary of the method: as §1
Escherichia coli [24] = assay: Antimicrobial activity against extended spectrum beta-lactamases-producing Escherichia coli 10-4 after 18-24 hrs by two-fold serial dilution method; summary of the method: as §1
Klebsiella pneumoniae [25] = assay: Antimicrobial activity against extended spectrum beta-lactamases-producing Klebsiella pneumoniae 10-1 after 18-24 hrs by two-fold serial dilution method; summary of the method: as §1
Klebsiella pneumoniae [26] = assay: Antimicrobial activity against Klebsiella pneumoniae 10-2 after 18-24 hrs by two-fold serial dilution method; summary of the method: as §1
Klebsiella pneumoniae [27] = assay: Antimicrobial activity against extended spectrum beta-lactamases-producing Klebsiella pneumoniae 10-2 after 18-24 hrs by two-fold serial dilution method; summary of the method: as §1
Klebsiella pneumoniae [28] = assay: Antimicrobial activity against Klebsiella pneumoniae 10-3 after 18-24 hrs by two-fold serial dilution method; summary of the method: as §1
Klebsiella pneumoniae [29] = assay: Antimicrobial activity against extended spectrum beta-lactamases-producing Klebsiella pneumoniae 10-3 after 18-24 hrs by two-fold serial dilution method; summary of the method: as §1
Klebsiella pneumoniae [30] = assay: Antimicrobial activity against Klebsiella pneumoniae 10-4 after 18-24 hrs by two-fold serial dilution method; summary of the method: as §1
Pseudomonas aeruginosa [31] = assay: Antimicrobial activity against Pseudomonas aeruginosa 10-12 after 18-24 hrs by two-fold serial dilution method; summary of the method: as §1
Pseudomonas aeruginosa [32] = assay: Antimicrobial activity against extended spectrum beta-lactamases-producing Pseudomonas aeruginosa 10-5 after 18-24 hrs by two-fold serial dilution method; summary of the method: as §1
Pseudomonas aeruginosa [33] = assay: Antimicrobial activity against extended spectrum beta-lactamases-producing Pseudomonas aeruginosa 10-9 after 18-24 hrs by two-fold serial dilution method; summary of the method: as §1
Pseudomonas aeruginosa [34] = assay: Antimicrobial activity against extended spectrum beta-lactamases-producing Pseudomonas aeruginosa 10-15 after 18-24 hrs by two-fold serial dilution method; summary of the method: as §1
Pseudomonas aeruginosa [35] = assay: Antimicrobial activity against extended spectrum beta-lactamases-producing Pseudomonas aeruginosa 10-18 after 18-24 hrs by two-fold serial dilution method; summary of the method: as §1
Pseudomonas aeruginosa [36] = assay: Antimicrobial activity against extended spectrum beta-lactamases-producing Pseudomonas aeruginosa 10-20 after 18-24 hrs by two-fold serial dilution method; summary of the method: as §1

Q: `COc1cc(CO/N=C2\CN(c3nc4c(cc3F)c(=O)c(C(=O)O)cn4C3CC3)CC2CN)cc(OC)c1OC.CS(=O)(=O)O` (racemic) was tested. Which MIC (Staphylococcus aureus [1]) did it give?
A: The MIC was 0.125 µg/mL.

Q: What about the MIC (Staphylococcus aureus [2]) of the same molecule?
A: The MIC was 2 µg/mL.

Q: And the MIC (Staphylococcus aureus [3])?
A: Its MIC is 0.25 µg/mL.

Q: And the MIC (Staphylococcus aureus [4])?
A: Its MIC is 1 µg/mL.

Q: And the MIC (Staphylococcus aureus [5])?
A: The MIC was 0.125 µg/mL.

Q: And the MIC [6]?
A: Its MIC is 2 µg/mL.

Q: What about the MIC [7] of the same molecule?
A: Its MIC is 0.5 µg/mL.

Q: And the MIC [8]?
A: Its MIC is 8 µg/mL.

Q: And the MIC [9]?
A: The MIC was 2 µg/mL.

Q: What about the MIC [10] of the same molecule?
A: Its MIC is 8 µg/mL.

Q: And the MIC (Enterococcus faecalis [11])?
A: The MIC was 1 µg/mL.

Q: And the MIC (Enterococcus faecalis [12])?
A: Its MIC is 4 µg/mL.

Q: And the MIC (Enterococcus faecalis [13])?
A: Its MIC is 2 µg/mL.

Q: And the MIC (Enterococcus faecium [14])?
A: Its MIC is 8 µg/mL.

Q: And the MIC (Enterococcus faecium [15])?
A: Its MIC is 8 µg/mL.

Q: What about the MIC (Streptococcus pneumoniae [16]) of the same molecule?
A: Its MIC is 1 µg/mL.

Q: What about the MIC (Streptococcus pneumoniae [17]) of the same molecule?
A: The MIC was 8 µg/mL.

Q: What about the MIC (Escherichia coli [18]) of the same molecule?
A: The MIC was 0.5 µg/mL.

Q: And the MIC (Escherichia coli [19])?
A: The MIC was 128 µg/mL.

Q: What about the MIC (Escherichia coli [20]) of the same molecule?
A: Its MIC is 16 µg/mL.

Q: And the MIC (Escherichia coli [21])?
A: Its MIC is over 128 µg/mL.

Q: What about the MIC (Escherichia coli [22]) of the same molecule?
A: Its MIC is 16 µg/mL.

Q: What about the MIC (Escherichia coli [23]) of the same molecule?
A: The MIC was 16 µg/mL.

Q: What about the MIC (Escherichia coli [24]) of the same molecule?
A: The MIC was 8 µg/mL.

Q: What about the MIC (Klebsiella pneumoniae [25]) of the same molecule?
A: The MIC was over 128 µg/mL.

Q: And the MIC (Klebsiella pneumoniae [26])?
A: The MIC was over 128 µg/mL.

Q: And the MIC (Klebsiella pneumoniae [27])?
A: The MIC was over 128 µg/mL.

Q: What about the MIC (Klebsiella pneumoniae [28]) of the same molecule?
A: The MIC was 8 µg/mL.

Q: And the MIC (Klebsiella pneumoniae [29])?
A: The MIC was over 128 µg/mL.

Q: What about the MIC (Klebsiella pneumoniae [30]) of the same molecule?
A: The MIC was over 128 µg/mL.

Q: What about the MIC (Pseudomonas aeruginosa [31]) of the same molecule?
A: Its MIC is 0.125 µg/mL.

Q: And the MIC (Pseudomonas aeruginosa [32])?
A: The MIC was 8 µg/mL.

Q: What about the MIC (Pseudomonas aeruginosa [33]) of the same molecule?
A: The MIC was 8 µg/mL.

Q: And the MIC (Pseudomonas aeruginosa [34])?
A: The MIC was 8 µg/mL.

Q: What about the MIC (Pseudomonas aeruginosa [35]) of the same molecule?
A: The MIC was 4 µg/mL.

Q: What about the MIC (Pseudomonas aeruginosa [36]) of the same molecule?
A: Its MIC is 0.5 µg/mL.

Q: Which results are given for `COc1ccc(CO/N=C2\CN(c3nc4c(cc3F)c(=O)c(C(=O)O)cn4C3CC3)CC2CN)cc1.CS(=O)(=O)O` (racemic)?
A: MIC (Staphylococcus aureus [1]): 0.015 µg/mL; MIC (Staphylococcus aureus [2]): 1 µg/mL; MIC (Staphylococcus aureus [3]): 0.25 µg/mL; MIC (Staphylococcus aureus [4]): 0.015 µg/mL; MIC (Staphylococcus aureus [5]): 0.03 µg/mL; MIC [6]: 0.5 µg/mL; MIC [7]: 0.5 µg/mL; MIC [8]: 0.5 µg/mL; MIC [9]: 0.03 µg/mL; MIC [10]: 2 µg/mL; MIC (Enterococcus faecalis [11]): 0.125 µg/mL; MIC (Enterococcus faecalis [12]): 2 µg/mL; MIC (Enterococcus faecalis [13]): 1 µg/mL; MIC (Enterococcus faecium [14]): 4 µg/mL; MIC (Enterococcus faecium [15]): 8 µg/mL; MIC (Streptococcus pneumoniae [16]): 0.125 µg/mL; MIC (Streptococcus pneumoniae [17]): 0.125 µg/mL; MIC (Escherichia coli [18]): 0.06 µg/mL; MIC (Escherichia coli [19]): 32 µg/mL; MIC (Escherichia coli [20]): 2 µg/mL; MIC (Escherichia coli [21]): 128 µg/mL; MIC (Escherichia coli [22]): 8 µg/mL; MIC (Escherichia coli [23]): 16 µg/mL; MIC (Escherichia coli [24]): 2 µg/mL; MIC (Klebsiella pneumoniae [25]): 64 µg/mL; MIC (Klebsiella pneumoniae [26]): 128 µg/mL; MIC (Klebsiella pneumoniae [27]): 128 µg/mL; MIC (Klebsiella pneumoniae [28]): 4 µg/mL; MIC (Klebsiella pneumoniae [29]): 128 µg/mL; MIC (Klebsiella pneumoniae [30]): 128 µg/mL; MIC (Pseudomonas aeruginosa [31]): 2 µg/mL; MIC (Pseudomonas aeruginosa [32]): 4 µg/mL; MIC (Pseudomonas aeruginosa [33]): 4 µg/mL; MIC (Pseudomonas aeruginosa [34]): 8 µg/mL; MIC (Pseudomonas aeruginosa [35]): 4 µg/mL; MIC (Pseudomonas aeruginosa [36]): 2 µg/mL

From ChEMBL document CHEMBL2062435, “Synthesis and in vitro antibacterial activity of gemifloxacin derivatives containing a substituted benzyloxime moiety” (2012)
